Source: ChEMBL document CHEMBL4007442, “Discovery of a Potent and Selective Sphingosine Kinase 1 Inhibitor through the Molecular Combination of Chemotype-Distinct Screening Hits” (J Med Chem, 2017)
pIC50, pKd: −log10 of the molar value.

Key:
Sphingosine kinase 1 [1] = target: T1, Sphingosine kinase 1 (Homo sapiens, UniProt Q9NYA1); experiment: Inhibition of human C-terminal His6-tagged SPHK1 expressed in fall armyworm sf9 cells assessed as reduction in ADP formation using sphingosine as substrate preincubated for 15 mins followed by substrate addition after 1 hr by transcreener-based fluorescence polarization assay
T1 sequence (Q9NYA1 whole entry): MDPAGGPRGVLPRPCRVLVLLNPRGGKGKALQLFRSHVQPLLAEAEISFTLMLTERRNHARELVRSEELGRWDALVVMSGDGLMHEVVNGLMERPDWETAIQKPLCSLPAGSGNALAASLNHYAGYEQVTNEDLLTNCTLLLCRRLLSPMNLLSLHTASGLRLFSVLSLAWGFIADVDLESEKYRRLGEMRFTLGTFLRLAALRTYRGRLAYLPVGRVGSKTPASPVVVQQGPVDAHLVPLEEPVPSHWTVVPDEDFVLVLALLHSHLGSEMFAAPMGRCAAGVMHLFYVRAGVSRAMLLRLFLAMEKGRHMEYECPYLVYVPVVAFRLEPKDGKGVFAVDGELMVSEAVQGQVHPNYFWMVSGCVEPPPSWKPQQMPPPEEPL

Sphingosine kinase 1 [2] = target: T1, Sphingosine kinase 1; experiment: Inhibition of SPHK1 in human MDA1483 cells using C17-sphingosine as substrate assessed as reduction in C17-S1P formation preincubated for 30 mins with substrate measured after 15 mins by LC-MS analysis; assay type: cell-based
Sphingosine kinase 1 [3] = target: T1, Sphingosine kinase 1; experiment: Inhibition of SPHK1 in human whole-blood using C17-sphingosine as substrate assessed as reduction in C17-S1P production preincubated for 30 mins followed by substrate addition measured after 10 mins by MS analysis
Sphingosine kinase 1 [4] = target: T1, Sphingosine kinase 1; experiment: Inhibition of human C-terminal His6-tagged SPHK1 expressed in fall armyworm sf9 cells assessed as reduction in S1P formation using sphingosine as substrate after 1 hr by FITC-based caliper assay
Sphingosine kinase 2 = target: T2, Sphingosine kinase 2 (Homo sapiens, UniProt Q9NRA0); experiment: Inhibition of SPHK2 (unknown origin) by FITC-based caliper assay
T2 sequence (Q9NRA0 whole entry): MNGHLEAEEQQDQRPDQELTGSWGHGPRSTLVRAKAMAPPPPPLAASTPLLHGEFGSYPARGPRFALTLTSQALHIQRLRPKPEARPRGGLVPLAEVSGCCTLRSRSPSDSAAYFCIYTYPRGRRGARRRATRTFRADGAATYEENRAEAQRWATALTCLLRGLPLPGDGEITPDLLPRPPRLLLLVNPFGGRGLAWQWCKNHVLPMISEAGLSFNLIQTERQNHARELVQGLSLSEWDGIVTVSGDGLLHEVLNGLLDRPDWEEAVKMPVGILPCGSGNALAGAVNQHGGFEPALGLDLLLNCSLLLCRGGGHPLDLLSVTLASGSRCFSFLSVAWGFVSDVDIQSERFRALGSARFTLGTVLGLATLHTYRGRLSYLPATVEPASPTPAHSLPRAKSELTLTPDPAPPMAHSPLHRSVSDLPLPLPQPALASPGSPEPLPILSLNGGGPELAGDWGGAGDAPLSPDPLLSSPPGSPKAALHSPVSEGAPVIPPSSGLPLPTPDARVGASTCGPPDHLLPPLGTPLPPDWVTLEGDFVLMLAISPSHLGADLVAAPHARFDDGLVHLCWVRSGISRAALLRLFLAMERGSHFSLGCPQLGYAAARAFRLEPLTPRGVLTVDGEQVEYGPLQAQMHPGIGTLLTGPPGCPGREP
In short: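 Recombinant SphK2 enzyme assay measuring FITC-S1P formation, with product resolved by microfluidic mobility-shift separation. Dose-response gives IC50. Reported values are the mean of two or more independent assays.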

Sphingosine kinase 1 [5] = target: Sphingosine kinase 1 (Homo sapiens, UniProt Q9NYA1, S225A); experiment: Binding affinity to human C-terminal His6-tagged SPHK1 S225A mutant expressed in fall armyworm sf9 cells after 1 hr by ITC analysis
Sphingosine kinase 1 (Homo sapiens, UniProt Q9NYA1, S225A), sequence (Q9NYA1 whole entry S225A): as the sequence (Q9NYA1 whole entry) above, with S225A counted along it

[6] = target: Sphingosine 1-phosphate receptor 3 (Homo sapiens, UniProt Q99500); experiment: Binding affinity to S1PR3 (unknown origin)
Sphingosine 1-phosphate receptor 3, sequence (Q99500 whole entry): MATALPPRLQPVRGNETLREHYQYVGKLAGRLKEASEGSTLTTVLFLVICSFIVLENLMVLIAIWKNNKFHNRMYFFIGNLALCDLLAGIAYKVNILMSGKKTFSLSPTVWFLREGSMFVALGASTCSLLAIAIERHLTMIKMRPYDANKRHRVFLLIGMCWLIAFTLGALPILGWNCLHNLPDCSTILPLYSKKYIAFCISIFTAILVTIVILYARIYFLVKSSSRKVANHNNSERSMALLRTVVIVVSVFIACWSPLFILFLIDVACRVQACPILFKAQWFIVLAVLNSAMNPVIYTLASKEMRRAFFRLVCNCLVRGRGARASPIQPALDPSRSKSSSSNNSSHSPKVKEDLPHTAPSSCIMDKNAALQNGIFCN

[7] = Solubility of the compound; assay type: physicochemical
[8] = Cytotoxicity in human MDA1483 cells at 50 uM by MTT assay; assay type: cell-based; conditions: mda1483, 50 µM
[9] = target: Sphingosine 1-phosphate receptor 5 (Homo sapiens, UniProt Q9H228); experiment: Binding affinity to S1PR5 (unknown origin)
Sphingosine 1-phosphate receptor 5, sequence (Q9H228 whole entry): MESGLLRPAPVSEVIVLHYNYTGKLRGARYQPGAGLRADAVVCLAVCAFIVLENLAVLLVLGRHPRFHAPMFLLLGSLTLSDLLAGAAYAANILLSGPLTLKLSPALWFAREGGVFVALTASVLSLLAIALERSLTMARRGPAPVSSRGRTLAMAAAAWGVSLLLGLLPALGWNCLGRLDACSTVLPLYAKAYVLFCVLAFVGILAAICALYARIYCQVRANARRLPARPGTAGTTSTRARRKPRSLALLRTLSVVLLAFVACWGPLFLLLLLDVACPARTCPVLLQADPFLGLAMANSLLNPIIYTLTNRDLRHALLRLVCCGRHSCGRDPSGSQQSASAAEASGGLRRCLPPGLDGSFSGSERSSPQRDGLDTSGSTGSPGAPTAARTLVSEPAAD

SMILES | pIC50 (Sphingosine kinase 1 [1]) | pIC50 (Sphingosine kinase 1 [2]) | pIC50 (Sphingosine kinase 1 [3]) | pIC50 (Sphingosine kinase 1 [4]) | pIC50 (Sphingosine kinase 2) | pKd (Sphingosine kinase 1 [5]) | pIC50 [6] | solubility [7] | Activity [8] | pIC50 [9]
Cc1cc(CS(=O)(=O)c2ccccc2)cc(OCc2ccc(CN3C[C@@H](O)[C@H](O)C3)cc2)c1 | 8.70 | 9.77 | 8.19 | 8.70 | 6.33 | – | – | – | – | –
Cc1cc(CS(=O)(=O)c2ccccc2)cc(OCc2ccc(CN3C[C@@H](O)[C@@H](O)C3)cc2)c1 | 8.41 | 9.00 | 7.42 | 8.41 | 5.14 | – | – | – | – | –
O=C(Nc1cccc(OCc2ccc(CN3CCC[C@@H]3CO)cc2)c1)c1ccccc1 | 5.44 | 5.92 | < 5.06 | 5.01 | 6.84 | – | – | – | – | –
Cc1nc2ccc(-c3ccc(CN4CCC[C@H]4CO)cc3)cc2n1C[C@@H]1CCCO1 | < 4.00 | < 4.00 | – | < 4.00 | < 4.00 | – | – | – | – | –
OC[C@H]1CCCN1Cc1ccc(COc2cccc(C3CCCCC3)c2)cc1 | 9.15 | 10.52 | 8.82 | > 8.77 | > 8.77 | – | – | – | – | –
Cc1nc2ccc(-c3ccc(CN4CCC[C@@H]4CO)cc3)cc2n1CC(C)C | 6.54 | 6.36 | – | – | – | – | – | – | – | –
Cc1nc2ccc(-c3ccc(CN4CCC[C@@H]4CO)cc3)cc2n1C[C@@H]1CCCO1 | 5.34 | 5.68 | – | 4.90 | < 4.00 | 4.92 | – | – | – | –
O=S(=O)(Cc1cccc(OCc2ccc(CN3CCC[C@@H]3CO)cc2)c1)C1CC1 | 8.00 | 8.77 | 5.83 | 7.39 | 6.79 | – | – | – | – | –
Cc1cc(CS(=O)(=O)c2ccccc2)cc(OCc2ccc(CN3CC[C@@H](O)C3)cc2)c1 | 7.55 | 7.52 | – | – | – | – | – | – | – | –
Cc1cc(CS(=O)(=O)c2ccccc2)cc(OCc2ccc(CN3CC[C@H](O)C3)cc2)c1 | 8.52 | 10.52 | 8.28 | 8.59 | 6.35 | – | – | – | – | –
Cc1nc2ccc(-c3ccc(CN4CCC[C@@H]4CO)cc3)cc2n1C[C@H]1CCCO1 | 6.72 | 7.09 | – | 6.06 | 4.34 | 5.54 | – | – | – | –
CC(C)c1cccc(OCc2ccc(CN3CCC[C@@H]3CO)cc2)c1 | 9.10 | 9.22 | 7.72 | 8.32 | > 8.77 | – | – | – | – | –
Cc1nc2ccc(-c3ccc(CN4CCC[C@@H]4CO)cc3)cc2n1CCC(C)C | 8.15 | 8.40 | – | – | – | – | – | – | – | –
Cc1nc2ccc(-c3ccc(CN4CCC[C@H]4CO)cc3)cc2n1C[C@H]1CCCO1 | 4.51 | 5.01 | – | < 4.00 | < 4.00 | – | – | – | – | –
O=S(=O)(Cc1cccc(OCc2ccc(CN3CCC[C@@H]3CO)cc2)c1)c1ccccc1 | 8.70 | 9.52 | 7.46 | 8.62 | 6.79 | – | – | – | – | –
Cc1nc2ccc(-c3ccc(CN4CCC[C@@H]4CO)cc3)cc2n1CCC1CCC1 | 8.10 | 8.40 | – | – | – | – | – | – | – | –
CS(=O)(=O)Cc1cccc(OCc2ccc(CN3CCC[C@@H]3CO)cc2)c1 | 6.36 | 6.28 | – | – | – | – | – | – | – | –
Cc1nc2ccc(-c3ccc(CN4CCC[C@@H]4CO)cc3)cc2n1Cc1ccccc1 | 6.36 | 6.60 | – | – | – | – | – | – | – | –
Cc1nc2ccc(-c3ccc(CN4CCCC4)cc3)cc2n1C[C@H]1CCCO1 | < 4.00 | – | – | – | – | – | – | – | – | –
Cc1cc(CS(=O)(=O)c2ccccc2)cc(OCc2ccc3[nH]c(N)nc3c2)c1 | 5.77 | 6.74 | – | 5.85 | 4.40 | – | < 5.00 | Insoluble | Non-Toxic | < 5.00
Cc1cc(CS(=O)(=O)c2ccccc2)cc(OCc2ccc3[nH]cnc3c2)c1 | 4.32 | 4.57 | – | 4.32 | – | – | – | – | – | –
Cc1cc(CS(=O)(=O)c2ccccc2)cc(OCc2ccc(CNCCO)cc2)c1 | 8.28 | 8.46 | – | 7.84 | 4.45 | – | – | – | – | –
Cc1nc(-c2cccc(OCc3ccc(CN4CCC[C@@H]4CO)cc3)c2)no1 | 8.35 | 8.77 | 6.76 | 7.60 | 8.62 | – | – | – | – | –
Cc1nc2ccc(-c3ccc(CN4CCC[C@@H]4CO)cc3)cc2n1CC1CCCC1 | 7.96 | 8.00 | – | – | – | – | – | – | – | –
